Assay results as given in ChEMBL document CHEMBL4834402, “Discovery of TAK-981, a First-in-Class Inhibitor of SUMO-Activating Enzyme for the Treatment of Cancer” (J Med Chem, 2021).
≈ marks a conversion by molar mass, not a printed value.

Key:
[1] = Inhibition of UAE (unknown origin) using Ub as substrate incubated for 60 mins in presence of ATP and PPi by pyrophosphate exchange assay; parameters: species or system Homo sapiens
Method in brief: (§1)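 Pyrophosphate exchange assay of E1 activity at 1 mM ATP. Substrates were SUMO1 or SUMO2 for SAE, Ub for UAE and Nedd-8 for NAE.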

SUMO-activating enzyme [2] = target: T1, SUMO-activating enzyme (Homo sapiens, UniProt Q9UBT2); assay: Inhibition of SAE (unknown origin) using SUMO1 as substrate incubated for 60 mins in presence of ATP and PPi by pyrophosphate exchange assay; assay type: protein-complex assay; method in brief: as §1
NEDD8 activating enzyme [3] = target: T2, NEDD8 activating enzyme (Homo sapiens, UniProt Q8TBC4); assay: Inhibition of NAE (unknown origin) using Nedd-8 as substrate incubated for 60 mins in presence of ATP and PPi by pyrophosphate exchange assay; assay type: protein-complex assay; method in brief: as §1
T2 sequence (Q8TBC4 whole entry): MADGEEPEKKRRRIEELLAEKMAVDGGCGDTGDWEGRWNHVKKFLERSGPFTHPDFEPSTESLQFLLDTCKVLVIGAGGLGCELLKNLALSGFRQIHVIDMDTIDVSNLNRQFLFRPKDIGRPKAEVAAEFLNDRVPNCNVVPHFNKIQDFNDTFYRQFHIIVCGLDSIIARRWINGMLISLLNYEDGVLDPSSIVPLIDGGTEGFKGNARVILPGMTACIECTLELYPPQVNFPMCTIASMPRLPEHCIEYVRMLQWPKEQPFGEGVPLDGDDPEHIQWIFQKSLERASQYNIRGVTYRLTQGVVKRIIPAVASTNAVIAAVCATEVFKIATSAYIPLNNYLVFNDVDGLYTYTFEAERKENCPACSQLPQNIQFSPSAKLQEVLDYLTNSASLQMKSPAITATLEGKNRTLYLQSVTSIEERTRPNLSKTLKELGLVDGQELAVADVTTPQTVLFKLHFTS
T2 sequence (Q13564 whole entry): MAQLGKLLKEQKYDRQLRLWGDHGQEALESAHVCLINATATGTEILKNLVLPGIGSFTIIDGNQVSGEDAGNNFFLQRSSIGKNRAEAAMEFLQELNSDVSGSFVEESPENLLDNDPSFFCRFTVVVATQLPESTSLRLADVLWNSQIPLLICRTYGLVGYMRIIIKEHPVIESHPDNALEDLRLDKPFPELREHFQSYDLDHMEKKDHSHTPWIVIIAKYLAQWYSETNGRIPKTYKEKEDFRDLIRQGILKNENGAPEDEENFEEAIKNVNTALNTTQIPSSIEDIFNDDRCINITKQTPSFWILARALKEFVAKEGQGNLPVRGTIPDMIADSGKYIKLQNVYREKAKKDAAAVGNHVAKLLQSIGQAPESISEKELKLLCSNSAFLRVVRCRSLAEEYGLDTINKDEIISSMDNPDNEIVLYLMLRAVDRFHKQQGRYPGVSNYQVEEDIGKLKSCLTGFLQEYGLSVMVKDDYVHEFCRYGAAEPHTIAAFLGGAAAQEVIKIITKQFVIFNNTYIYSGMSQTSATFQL

SUMO-activating enzyme [4] = target: T1, SUMO-activating enzyme; assay: Inhibition of SAE (unknown origin) using SUMO2 as substrate incubated for 60 mins in presence of ATP and PPi by pyrophosphate exchange assay; assay type: protein-complex assay; method in brief: as §1
SUMO-activating enzyme [5] = target: T1, SUMO-activating enzyme; assay: Inhibition of SAE in human HCT116 cells assessed as reduction in conjugation of SUMO proteins to UBC9 by Western blot analysis; assay type: cell-based, HCT-116
Method in brief: (§2)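 HCT116 cells, quantitative Western blot of E2–UBL conjugates. Read-outs were SUMO–UBC9 for SAE, ubiquitin–[…] for UAE and Nedd-8–[…] for NAE.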

NEDD8 activating enzyme [6] = target: T2, NEDD8 activating enzyme; assay: Inhibition of NAE in human HCT116 cells assessed as reduction in conjugation of Nedd8 […] by Western blot analysis; assay type: cell-based, HCT-116; method in brief: as §2
[7] = Inhibition of recombinant UAE (unknown origin) in presence of ATP at Km concentration by HTRF assay; parameters: species or system Homo sapiens
NEDD8 activating enzyme [8] = target: T2, NEDD8 activating enzyme; assay: Inhibition of recombinant NAE (unknown origin) in presence of ATP at Km concentration by HTRF assay; assay type: protein-complex assay
[9] = Inhibition of UAE in human HCT116 cells assessed as reduction in conjugation of ubiquitin to […] by Western blot analysis; assay type: cell-based; details: hct-116; method in brief: as §2
SUMO-activating enzyme [10] = target: T1, SUMO-activating enzyme; assay: Inhibition of SAE in human HCT116 cells assessed as reduction in redistribution of SUMO2/3 proteins from nucleus to cytosol incubated for 4 hrs by immunofluorescence assay; assay type: cell-based, HCT-116
Method in brief: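 HCT-116 cells exposed to compound across a concentration range for 4 h, then stained with anti-SUMO2/3 monoclonal antibody. Automated imaging scored the nuclear (inner) to cytoplasmic (outer) SUMO2/3 ratio. IC50 taken from the dose response.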

SUMO-activating enzyme [11] = target: T1, SUMO-activating enzyme; assay: Inhibition of recombinant SAE (unknown origin) assessed as reduction in transfer of SUMO1 to UBC9 using SUMO1 as a substrate in presence of ATP at Km concentration by HTRF assay; assay type: protein-complex assay
Method in brief: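 HTRF transthiolation assay measuring transfer of SUMO1 to UBC9, the E2 for SAE.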

[12] = Oral bioavailability in rat plasma at 10 mg/kg; assay type: ADME, organism-based
Carbonic anhydrase 2 = Carbonic anhydrase 2 (Homo sapiens, UniProt P00918); assay: Inhibition of recombinant human CA2 expressed in Escherichia coli using fluorescein diacetate as substrate at […] by fluorometric esterase assay
OCI-Ly10 = assay: Cytotoxicity against human OCI-LY10 cells assessed as reduction in cell viability after 72 hrs by CellTiter-Glo luminescent assay; assay type: functional, cell-based; details: OCI-Ly10, 72 h
[13] = Apparent permeability across apical to basolateral side in human Caco2 cells; assay type: ADME, cell-based; details: Caco-2
[14] = Solubility of compound in 10% hydroxypropyl-beta-cyclodextrin after 24 hrs; assay type: physicochemical
[15] = Clearance in rat plasma at 1 mg/kg, iv; assay type: ADME, organism-based; details: in vivo
[16] = Lipophilicity, logD of compound at pH 7.4; assay type: physicochemical; details: buffer
[17] = AUC in rat plasma at 10 mg/kg, po; assay type: ADME, organism-based; parameters: dose 10 mg/kg
[18] = Dissociation constant , pKa of the compound; assay type: physicochemical
[19] = Apparent permeability across basolateral to apical side in human Caco2 cells; assay type: ADME, cell-based; details: Caco-2
HCT-116 = assay: Cytotoxicity against human HCT116 cells assessed as reduction in cell viability after 72 hrs by CellTiter-Glo luminescent assay; assay type: functional, cell-based; details: HCT-116, 72 h
[20] = Clearance in rat blood at 1 mg/kg, iv; assay type: ADME, organism-based; details: in vivo
[21] = AUC in rat blood at 1 mg/kg, iv; assay type: ADME, organism-based; parameters: dose 1 mg/kg
Carbonic anhydrase 1 = Carbonic anhydrase 1 (Homo sapiens, UniProt P00915); assay: Inhibition of human erythrocyte CA1 using fluorescein diacetate as substrate at […] by fluorometric esterase assay
[22] = Oral bioavailability in rat blood at 10 mg/kg; assay type: ADME, organism-based
[23] = Half life in rat plasma at 1 mg/kg, iv; assay type: ADME, organism-based
[24] = AUC in rat plasma at 1 mg/kg, iv; assay type: ADME, organism-based; parameters: dose 1 mg/kg
[25] = Volume of distribution at steady state in rat blood at 1 mg/kg, iv; assay type: ADME, organism-based; details: read-out: Vdss
[26] = Volume of distribution at steady state in rat plasma at 1 mg/kg, iv; assay type: ADME, organism-based; details: read-out: Vdss
[27] = AUC in rat blood at 10 mg/kg, po; assay type: ADME, organism-based; parameters: dose 10 mg/kg
[28] = Efflux ratio of apparent permeability across basolateral to apical side over apical to basolateral side in human Caco-2 cells; assay type: ADME, cell-based
[29] = Half life in rat blood at 1 mg/kg, iv; assay type: ADME, organism-based

T1 sequence (Q9UBE0 whole entry): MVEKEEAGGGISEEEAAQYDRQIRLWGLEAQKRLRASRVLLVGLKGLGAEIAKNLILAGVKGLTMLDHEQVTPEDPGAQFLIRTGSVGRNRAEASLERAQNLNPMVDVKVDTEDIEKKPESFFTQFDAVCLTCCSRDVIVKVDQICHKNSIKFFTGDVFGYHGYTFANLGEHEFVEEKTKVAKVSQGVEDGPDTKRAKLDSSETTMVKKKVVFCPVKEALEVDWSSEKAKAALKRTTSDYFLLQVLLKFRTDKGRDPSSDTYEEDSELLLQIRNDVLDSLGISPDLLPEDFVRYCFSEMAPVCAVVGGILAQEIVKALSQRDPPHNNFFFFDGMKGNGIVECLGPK
T1 sequence (Q9UBT2 whole entry): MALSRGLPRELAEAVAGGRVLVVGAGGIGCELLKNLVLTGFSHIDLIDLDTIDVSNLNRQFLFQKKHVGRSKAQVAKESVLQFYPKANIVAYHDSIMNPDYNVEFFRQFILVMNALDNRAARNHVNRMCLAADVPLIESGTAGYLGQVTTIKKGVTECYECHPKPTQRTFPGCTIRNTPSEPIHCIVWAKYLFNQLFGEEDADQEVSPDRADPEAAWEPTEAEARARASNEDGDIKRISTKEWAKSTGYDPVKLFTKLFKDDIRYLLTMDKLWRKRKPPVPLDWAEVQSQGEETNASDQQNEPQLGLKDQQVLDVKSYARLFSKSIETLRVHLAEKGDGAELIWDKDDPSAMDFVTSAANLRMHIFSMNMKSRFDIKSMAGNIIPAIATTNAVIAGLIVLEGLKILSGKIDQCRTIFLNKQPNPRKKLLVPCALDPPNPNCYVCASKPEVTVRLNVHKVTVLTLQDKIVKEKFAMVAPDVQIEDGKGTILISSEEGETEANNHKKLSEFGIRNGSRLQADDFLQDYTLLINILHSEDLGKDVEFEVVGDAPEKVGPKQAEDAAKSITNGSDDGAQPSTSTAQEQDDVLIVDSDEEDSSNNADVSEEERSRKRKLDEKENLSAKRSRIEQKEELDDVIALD
Sequence of Carbonic anhydrase 1 (P00915 whole entry): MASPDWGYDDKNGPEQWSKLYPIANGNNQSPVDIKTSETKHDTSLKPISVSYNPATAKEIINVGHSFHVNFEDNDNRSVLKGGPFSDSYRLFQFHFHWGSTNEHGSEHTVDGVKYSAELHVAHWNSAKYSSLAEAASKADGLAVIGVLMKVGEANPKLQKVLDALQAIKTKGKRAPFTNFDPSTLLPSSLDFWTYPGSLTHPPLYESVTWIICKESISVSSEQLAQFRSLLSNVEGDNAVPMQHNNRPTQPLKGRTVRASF

NS(=O)(=O)OC[C@H]1C[C@@H](Nc2ncncc2C(=O)c2ccn(Cc3ccccc3)n2)[C@H](O)[C@@H]1O
IC50 [1]: 1100 nM
IC50 (SUMO-activating enzyme [2]): 6 nM
IC50 (NEDD8 activating enzyme [3]): 300 nM
IC50 (SUMO-activating enzyme [4]): 50 nM
IC50 (SUMO-activating enzyme [5]): 6 nM
IC50 (NEDD8 activating enzyme [6]): 1400 nM
IC50 [7]: 58 nM
IC50 (NEDD8 activating enzyme [8]): 29 nM
IC50 [9]: 410 nM
IC50 (SUMO-activating enzyme [10]): 26 nM
IC50 (SUMO-activating enzyme [11]): 1 nM

Cc1sc(C(=O)c2cncnc2N[C@@H]2C[C@H](COS(N)(=O)=O)[C@@H](O)C2)cc1C1OCCc2ccc(Cl)cc21 (stereo in doubt)
bioavailability [12]: 18%
IC50 (Carbonic anhydrase 2): 10 nM
EC50 (OCI-Ly10): 4 nM
Papp A→B [13]: 4 ×10⁻⁶ cm/s
solubility at 24 h [14]: 100 µg/mL (≈ 173 µM)
clearance [15]: 86.7 mL/min/kg
logD [16]: 1.9
AUC [17]: 0.6 µM·h
pKa [18]: 3.5
IC50 [7]: > 1000 nM
Papp B→A [19]: 64 ×10⁻⁶ cm/s
EC50 (HCT-116): 110 nM
IC50 (NEDD8 activating enzyme [8]): 386 nM
clearance [20]: 1.67 mL/min/kg
AUC [21]: 12.5 µM·h
IC50 (Carbonic anhydrase 1): 50 nM
IC50 (SUMO-activating enzyme [10]): 3 nM
IC50 (SUMO-activating enzyme [11]): 0.4 nM
bioavailability [22]: 19%
half-life [23]: 1.5 h
AUC [24]: 0.3 µM·h
Vd [25]: 0.2 L/kg
Vd [26]: 5 L/kg
AUC [27]: 24.1 µM·h
efflux ratio [28]: > 16
half-life [29]: 4 h
